CRFR2-BP antag: CRF-BP/CRF-R2 complex antagonism; HEK293 CRF-R2/CRF-BP, CRF-induced calcium fluorescence; inhibition, % at 11.8 µM; 350,000 compounds, 0.59% hits;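 active = inhibition of the ligand-induced calcium signal above about 50% at the single tested concentration, limit read from the data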
PKA-R2B activ: activators of human PKA-R2B complex; P22694+P31323; PKA-R2B holoenzyme dissociation, Cy5-IP20 fluorescence polarization; R2B truncated from residue 108, S112A mutant; 0% DMSO only, 100% 113 µM cGMP; activation, % at 11.4 µM; 340,000 compounds, 0.079% hits;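 active = activation above a cutoff set at the mean over all compounds plus 3 SD, cut at about 18% in these data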;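 also: higher means more holoenzyme dissociation and a rise in polarization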
PKA-R1A act: activators of PKA-R1A complex; P00514+P68181; PKA-R1A dissociation, Cy5-IP20 fluorescence polarization; scaled: DMSO 0%, 113 µM cGMP 100%; activation, % at 11.4 µM; 340,000 compounds, 0.083% hits; AID 504707;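 active = percent activation above the mean of all tested compounds plus 3 SD, cut at about 19% in these data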;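 also: higher means more PKAc released from R1A so a rise in polarization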
S100A4 inh HTS: blocks human S100A4 binding to myosin IIA peptide; S100A4/TAMRA-MyoIIA peptide fluorescence polarization; inhibition, % at 10.7 µM; 360,000 compounds, 0.14% hits;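 active = mean inhibition of at least 70% across replicates, with every replicate also reaching that level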
Target sequence (P26447 whole entry, looked up): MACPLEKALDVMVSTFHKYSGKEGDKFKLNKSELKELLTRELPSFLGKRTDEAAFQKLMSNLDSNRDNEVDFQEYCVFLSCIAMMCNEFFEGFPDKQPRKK
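Compound dosing: one dose per compound; test system: human S100A4 monomer with TAMRA-labelled myosin IIA peptide; probe or stimulus: TAMRA-labelled myosin IIA heavy-chain peptide probe, 5 nM; medium: HEPES buffer with Ca2+, pH 7.2; schedule: 5 min incubation before reading; benchmarks: neutral control DMSO, positive control TFP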
SIRT5 block: sirtuin-5 (human) deacylase inhibition; Purified SirT5, succinyl-peptide AMC, trypsin-coupled fluorescence; 330,000 compounds, 1.1% hits; inhibition, % at 15 µM; Q9NXA8; AID 652115; in the data active = inhibition above about 15%
Target sequence (Q9NXA8 whole entry, looked up): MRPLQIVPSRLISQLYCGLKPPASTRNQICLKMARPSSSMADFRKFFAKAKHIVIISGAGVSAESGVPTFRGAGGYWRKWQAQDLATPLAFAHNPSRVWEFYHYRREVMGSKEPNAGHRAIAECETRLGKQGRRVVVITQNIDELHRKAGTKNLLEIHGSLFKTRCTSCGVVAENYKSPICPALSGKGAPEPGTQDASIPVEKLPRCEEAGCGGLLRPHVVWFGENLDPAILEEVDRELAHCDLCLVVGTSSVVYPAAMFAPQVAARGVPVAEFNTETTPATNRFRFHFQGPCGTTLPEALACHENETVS
The depositor's hits bear a star; x = not tested or not shown. An excerpt weighted towards active compounds, which were near 1.5% of everything screened.

SMILES	CRFR2-BP antag	PKA-R2B activ	PKA-R1A act	S100A4 inh HTS	SIRT5 block
CC(C)CC(C(=O)Nn1cnnc1)N1C(=O)c2ccccc2C1=O (stereo not drawn)	59*	-5	-1	x	x
Cc1ccccc1S(=O)(=O)N(C)C[C@H]1OCc2ccccc2-c2c(n(C)c3ccccc23)C(=O)N([C@@H](C)CO)C[C@@H]1C	x	x	x	0	22*
CC(=O)OCC(=O)[C@@]1(O)CC[C@H]2[C@@H]3C[C@H](C)C4=CC(=O)C=C[C@]4(C)[C@H]3[C@@H](O)C[C@@]21C	-12	6	-8	-1	0
OC[C@H]1[C@@H](c2ccc(-c3cccnc3)cc2)[C@H]2CN(CC3CCOCC3)CCCCN21	x	x	x	-32	-4
O=C(NCCc1ccccc1)[C@H]1[C@H](CO)[C@H]2Cn3c(cccc3=O)[C@@H]1N2C(=O)C1CC1	x	x	x	13	4
C[C@@H]1CN([C@H](C)CO)C(=O)Cc2cc(N(C)C)ccc2O[C@H]1CN(C)Cc1ccc(C(=O)O)cc1	x	x	x	19	x
CC(C)c1cn(CC[C@H]2CC[C@H](NC(=O)Nc3cc(Cl)cc(Cl)c3)[C@H](CO)O2)nn1	x	x	x	-7	-2
C[C@H](CO)N1C[C@H](C)[C@@H](CN(C)C(=O)Cc2ccccc2)Oc2cc(C#CC3CCCC3)ccc2S1(=O)=O	x	x	x	5	15*
O=C(Cc1cccnc1)N[C@@H]1CC[C@H](CCn2cc(Cc3ccccc3)nn2)O[C@H]1CO	x	x	x	-13	0
COc1ccccc1OCCNC(=O)C1CC(=O)N(Cc2ccc(C)cc2)C1 (stereo not drawn)	10	10	-3	-2	0
CC(=O)Nc1ccc(C=NNc2nnc(NN=Cc3ccc(NC(C)=O)cc3)c3ccccc23)cc1	-7	-12	2	72*	0
C/C=C/c1ccc([C@H]2[C@H](CO)N3C(=O)CN(C(=O)c4cccc(F)c4)C[C@@H]23)cc1	x	x	x	3	0
CCOc1ccccc1Nc1ccnc2cc(Cl)ccc12	59*	8	-2	0	4
C/C=C/c1ccc2c(c1)O[C@H](CN(C)Cc1cccc(F)c1)[C@H](C)CN([C@@H](C)CO)S2(=O)=O	x	x	x	-3	19*
CC1=Nc2ccccc2/C1=C/c1sc(=S)n(-c2cccc(C(=O)O)c2)c1O	-35	-14	-5	-11	17*
COc1ccc(N(C)S(=O)(=O)c2ccc3c(c2)oc(=O)n3C)cc1	20	-9	-11	x	x
C[C@H](CO)N1C[C@H](C)[C@H](CN(C)C(=O)CCCN(C)C)OCCCC[C@H](C)Oc2ccc(NC(=O)c3ccccc3)cc2C1=O	x	x	x	3	-3
C/C=C/c1ccc([C@H]2[C@@H](CO)N(C(=O)C3CC3)[C@H]2CN(C)C(C)=O)cc1	x	x	x	2	1
COc1ccc([C@H]2CN(CCc3ccccc3)C(=O)[C@@H]2CC(=O)Nc2ccccc2)cc1	7	5	-11	-9	18*
O=C(c1cc([N+](=O)[O-])ccc1N1CCCCC1)N1CCCC1	5	8	-1	6	0
C[C@H](CO)N1C[C@H](C)[C@H](CN(C)S(=O)(=O)c2ccccc2)OCCCC[C@H](C)Oc2ccc(NS(=O)(=O)c3cccs3)cc2C1=O	x	x	x	2	7
CCCN(C)C[C@H]1OCCCC[C@H](C)Oc2ccc(NC(=O)Cc3ccccc3)cc2C(=O)N([C@@H](C)CO)C[C@H]1C	x	x	x	17	-10
CCC1(c2ccc(F)cc2)NC(=O)N(CC(=O)Nc2cccc(S(=O)(=O)N3CCCC3)c2)C1=O (stereo not drawn)	-34	10	-5	-2	-2
Cc1ccc(C(C)C)c(OCCCCN2CCNCC2)c1	-20	-3	-10	-1	18*
COc1ccc(NC(=O)Nc2ccc3c(c2)C(=O)N([C@H](C)CO)C[C@@H](C)[C@@H](CN(C)Cc2ccc(C(F)(F)F)cc2)O3)cc1	x	x	x	-5	21*
SMILES	CRFR2-BP antag	PKA-R2B activ	PKA-R1A act	S100A4 inh HTS	SIRT5 block
O=C(O)c1cccc(Cn2c(Cl)c(/C=N/NC(=O)c3ccccc3)sc2=O)c1	16	-5	-2	x	x
C[C@H](CO)N1C[C@H](C)[C@@H](CN(C)Cc2ccccc2C(F)(F)F)OCc2ccccc2-c2ccccc2C1=O	x	x	x	6	30*
C[C@@H]1CN([C@@H](C)CO)C(=O)c2c(c3ccccc3n2C)-c2ccccc2CO[C@@H]1CN(C)Cc1cccc(O)c1	x	x	x	3	23*
Cc1ccc(S(=O)(=O)Nc2ccc3c(c2)C(=O)N([C@@H](C)CO)C[C@H](C)[C@H](CN(C)C(=O)NC(C)C)OCCCC[C@H](C)O3)cc1	x	x	x	6	6
CCOC(=O)CSc1nc(C)c2cc(C)c(C)cc2n1	-5	-1	-12	-11	17*
O=C1CNC(=O)/C1=C\c1ccc(O)cc1	-3	-16	-14	-8	2
Nc1nnc(CC(=O)N/N=C/c2cc([N+](=O)[O-])cc(Br)c2O)s1	-9	5	-6	3	47*
CNC(=O)C[C@@H]1CC[C@@H]2[C@@H](COc3ccc(NC(=O)Nc4ccc(F)c(F)c4)cc3C(=O)N2C)O1	x	x	x	-14	-1
C[C@@H]1CN([C@H](C)CO)C(=O)Cc2cc(NC(=O)CCCN(C)C)ccc2O[C@@H]1CN(C)Cc1ccc(-c2ccccc2)cc1	x	x	x	-5	99*
Cc1noc(C)c1S(=O)(=O)Nc1ccc2c(c1)C(=O)N([C@H](C)CO)C[C@H](C)[C@@H](CN(C)Cc1ccc3c(c1)OCO3)OCCCC[C@H](C)O2	x	x	x	-3	8
O=C(Cc1cccnc1)N1[C@@H](CO)[C@@H]2c3ccccc3NC[C@@H]21	x	x	x	8	-2
Cc1cccc(-c2ccc([C@H]3[C@@H](CO)N4CCCCN(S(=O)(=O)c5ccccc5C)C[C@H]34)cc2)c1	x	x	x	-4	3
C[C@H](CO)N1C[C@H](C)[C@H](CN(C)C(=O)Nc2cccc3ccccc23)Oc2c(NS(=O)(=O)c3ccccc3)cccc2C1=O	x	x	x	1	-3
CCC(=O)N1C[C@H](C)[C@H](OC)CN(C)C(=O)c2ccc(NC(=O)c3cnccn3)cc2OC[C@H]1C	x	x	x	-5	-3
C[C@H]1CN([C@@H](C)CO)C(=O)c2cc(C3=CCCCC3)cnc2O[C@@H]1CN(C)Cc1ccncc1	x	x	x	-1	1
C[C@@H]1CCCCO[C@H](CN(C)Cc2ccccc2)[C@@H](C)CN([C@@H](C)CO)C(=O)c2cc(NC(=O)Cc3ccccc3)ccc2O1	x	x	x	-7	-7
COc1ccccc1S(=O)(=O)N(C)C[C@@H]1Oc2cc(C#CCC(C)C)ccc2S(=O)(=O)N([C@@H](C)CO)C[C@@H]1C	x	x	x	0	28*
C[C@@H]1CCCCO[C@@H](CN(C)S(=O)(=O)c2ccc(F)cc2)[C@H](C)CN([C@H](C)CO)C(=O)c2cc(NS(=O)(=O)c3ccccc3)ccc2O1	x	x	x	-9	16*
CCOc1ccc(NC(=O)CN2C(=O)S/C(=C/c3cccn3C)C2=O)cc1	2	-5	3	-8	112*

Bioassay records as filed in PubChem.
